Experiments:
[1] = target: T1, Sphingosine-1-phosphate lyase 1 (Homo sapiens, UniProt O95470); assay: Inhibition of recombinant human S1PL using RBM13 as fluorogenic substrate incubated for 1 hr
T1 sequence (O95470 whole entry): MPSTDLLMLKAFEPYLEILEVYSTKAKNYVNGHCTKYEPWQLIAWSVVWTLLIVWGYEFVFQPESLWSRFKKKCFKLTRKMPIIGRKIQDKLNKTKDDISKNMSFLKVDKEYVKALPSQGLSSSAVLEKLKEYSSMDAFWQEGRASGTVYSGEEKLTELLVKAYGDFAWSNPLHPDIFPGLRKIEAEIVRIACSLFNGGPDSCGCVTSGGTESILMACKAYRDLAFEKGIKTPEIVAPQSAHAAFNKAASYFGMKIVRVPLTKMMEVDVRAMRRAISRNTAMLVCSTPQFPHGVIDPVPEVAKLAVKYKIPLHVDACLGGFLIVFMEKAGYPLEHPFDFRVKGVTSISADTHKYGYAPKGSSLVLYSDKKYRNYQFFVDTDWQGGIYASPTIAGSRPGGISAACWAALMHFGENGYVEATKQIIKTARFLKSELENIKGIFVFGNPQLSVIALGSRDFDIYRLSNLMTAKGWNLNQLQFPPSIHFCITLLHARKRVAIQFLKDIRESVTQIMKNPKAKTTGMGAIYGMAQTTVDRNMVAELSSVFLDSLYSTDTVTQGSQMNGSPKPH
How it was run: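 Recombinant hS1PL at 3 µg/mL final in 100 mM HEPES pH 7.4 with 0.1 mM EDTA, 0.05% Triton X-100, 0.01% Pluronic F127 and 100 µM PLP. RBM13 at 125 µM final; 37 °C for 1 h. MeOH stop, then glycine-NaOH pH 10.6 for 20 min at 37 °C. Umbelliferone fluorescence at 355/460 nm, calibration curve. IC50 from % activity vs log[I].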

[2] = target: T1, Sphingosine-1-phosphate lyase 1; assay: Competitive inhibition of human S1PL using varying levels of RBM13 as substrate by Lineweaver-Burk plot analysis
[3] = Inhibition of recombinant full-length wild type Symbiobacterium thermophilum S1PL using RBM13 as fluorogenic substrate incubated for 1 hr
How it was run: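 StS1PL, expressed and purified in-house, used at 25 µg/mL final. Buffer: 1 mM potassium phosphate pH 7.2 with 100 mM NaCl, 1 mM EDTA, 1 mM DTT and 10 µM PLP. RBM13 at 125 µM final; 37 °C for 1 h. Stopped with MeOH, then glycine-NaOH pH 10.6 for 20 min at 37 °C. Umbelliferone read at ex/em 355/460 nm against a calibration curve. IC50 fitted from % activity vs log[I].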

[4] = system: Symbiobacterium thermophilum; assay: Inhibition of recombinant full-length wild type Symbiobacterium thermophilum S1PL at 250 uM using RBM13 as fluorogenic substrate incubated for 1 hr relative to control
[5] = target: T2, Sphingosine-1-phosphate lyase 1 (Homo sapiens) (UniProt O95470); assay: Inhibition of recombinant human S1PL at 250 uM using RBM13 as fluorogenic substrate incubated for 1 hr relative to control
T2 sequence (whole entry): T1 sequence (O95470 whole entry)

[6] = target: T3, Sphingosine-1-phosphate lyase 1 (Mus musculus, UniProt Q8R0X7); assay: Inhibition of mouse liver microsomal S1PL using S1P as substrate incubated for 20 mins by ESI-LC/MS analysis; format: microsomes, Microsome
T3 sequence (Q8R0X7 whole entry): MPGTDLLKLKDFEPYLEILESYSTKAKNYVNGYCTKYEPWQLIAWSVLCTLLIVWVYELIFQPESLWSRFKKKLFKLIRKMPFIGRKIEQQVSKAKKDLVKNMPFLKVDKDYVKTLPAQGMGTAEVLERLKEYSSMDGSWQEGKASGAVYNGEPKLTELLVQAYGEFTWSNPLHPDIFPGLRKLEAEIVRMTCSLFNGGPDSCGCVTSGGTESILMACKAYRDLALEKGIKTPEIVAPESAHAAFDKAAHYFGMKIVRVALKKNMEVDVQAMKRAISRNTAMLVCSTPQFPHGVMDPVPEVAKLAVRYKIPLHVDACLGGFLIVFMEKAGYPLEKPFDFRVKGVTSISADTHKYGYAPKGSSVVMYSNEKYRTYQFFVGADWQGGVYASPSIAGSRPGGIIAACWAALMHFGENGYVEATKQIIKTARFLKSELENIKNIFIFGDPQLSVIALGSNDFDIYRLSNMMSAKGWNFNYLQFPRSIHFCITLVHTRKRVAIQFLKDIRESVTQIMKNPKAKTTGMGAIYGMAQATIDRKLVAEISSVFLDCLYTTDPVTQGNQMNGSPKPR

Row | SMILES | IC50 [1] | Ki [2] | IC50 [3] | inhibition [4] | inhibition [5] | IC50 [6]
1 | CCCCCCCCCCCCC/C=C/[C@H](O)[C@H](COP(=O)(O)O)N=[N+]=[N-] | 28.8 µM | 20.4 µM | 16 µM |  |  | 
2 | CCCCCCCCCCCCC/C=C/[C@@H](O)[C@H](COP(=O)(O)O)N=[N+]=[N-] | 10.1 µM | 9.1 µM | 12.9 µM |  |  | 
3 | CCCCCCCCCCCCCCC[C@H](O)[C@@H](COP(=O)(O)O)N=[N+]=[N-] | 10.8 µM | 6.3 µM | 25.7 µM |  |  | 
4 | Cc1ncc(COP(=O)(O)O)c(CNCCOP(=O)(O)O)c1O |  |  |  | 20% | 20% | 
5 | CCCCCCCCCCCCCCC[C@@H](O)[C@@H](COP(=O)(O)O)N=[N+]=[N-] | 28.3 µM | 36.7 µM | 24.3 µM |  |  | 
6 | CCCCCCCCCCCCCCC[C@@H](O)[C@H](COP(=O)(O)O)N=[N+]=[N-] | 25.7 µM | 19 µM | 25 µM |  |  | 
7 | CCCCCCCCc1ccc(CCC(N)(CO)CO)cc1 [FINGOLIMOD] |  |  |  |  |  | 52.4 µM
8 | CCCCCCCCCCCCC/C=C/[C@H](O)[C@@H](COP(=O)(O)O)N=[N+]=[N-] | 5.2 µM | 5.6 µM | 13.8 µM |  |  | 
9 | CCCCCCCCCCCCC/C=C/[C@@H](O)[C@H](COP(=O)(O)O)NCc1c(COP(=O)(O)O)cnc(C)c1O | 89 µM |  | 53.4 µM |  |  | 
10 | CCCCCCCCCCCCCCC[C@H](O)[C@H](COP(=O)(O)O)N=[N+]=[N-] | 21.8 µM | 16.4 µM | 27.2 µM |  |  | 
11 | CCCCCCCCCCCCCCC[C@@H](O)[C@H](COP(=O)(O)O)NCc1c(COP(=O)(O)O)cnc(C)c1O | 81.1 µM |  | 47 µM |  |  | 
12 | CCCCCCCCCCCCC/C=C/[C@@H](O)[C@@H](COP(=O)(O)O)N=[N+]=[N-] | 22.9 µM | 17.5 µM | 11.7 µM |  |  | 
